Results from ChEMBL document CHEMBL4219101, “Discovery of 18β-glycyrrhetinic acid conjugated aminobenzothiazole derivatives as Hsp90-Cdc37 interaction disruptors that inhibit cell migration and reverse drug resistance” (Bioorg Med Chem, 2018).
Activity calls are given as the source filed them. No cut-off for these calls is given here.

Assays:
A549 [1] = assay: Inhibition of Hsp90/Cdc37 interaction in human A549 cells assessed as downregulation of Cdc37 in immunoprecipitated HSP90 complex at 5 to 10 uM after 24 hrs by Western blot analysis; assay type: cell-based
Outline: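 A549 cells exposed to 5 and 10 µM for 24 h, geldanamycin 10 µM as comparator. Lysis in 20 mM Tris-HCl pH 7.4, 25 mM NaCl, 2 mM DTT, 20 mM Na2MoO4, 0.1% NP-40 and protease inhibitors. 500 µg protein immunoprecipitated overnight at 4 °C with anti-Hsp90 antibody, captured on protein G agarose, washed five times and boiled. Cdc37 and Hsp90 detected by Western blot, with input also blotted.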

A549 [2] = assay: Induction of apoptosis in human A549 cells assessed as downregulation of Bcl2 protein expression after 24 hrs by Western blot analysis; assay type: functional, cell-based
Outline: (§1)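 A549 cells exposed to 5 and 10 µM for 24 h. Lysates cleared at 20000g, protein quantified by BCA and equal amounts run on 12% SDS-PAGE, then transferred to PVDF. Blocked in 5% skim milk in TBST. Probed overnight at 4 °C with antibodies to Bcl-2, Bax, caspase-9, caspase-3 and β-actin (loading reference). Chemiluminescent detection. Three independent experiments.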

A549 [3] = assay: Induction of apoptosis in human A549 cells assessed as late apoptotic cells at 10 uM after 24 hrs by Annexin-V FITC/propidium iodide staining based flow cytometry (reference value: 0.030%)
A549 [4] = assay: Induction of apoptosis in human A549 cells assessed as upregulation of cleaved caspase-3 protein expression after 24 hrs by Western blot analysis; assay type: functional, cell-based; outline: as §1
[5] = target: Heat shock protein HSP90 (Homo sapiens) (UniProt P07900+P08238); assay: Inhibition of HSP90 in human A549 cells assessed as downregulation of phosphorylated akt expression after 24 hrs by Western blot analysis; assay type: cell-based
Outline: (§2)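 A549 cells exposed for 24 h, with geldanamycin as comparator. Whole-cell lysates separated by SDS-PAGE and immunoblotted for the named proteins. β-actin used as reference.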

[6] = target: Heat shock protein HSP 90-alpha/Hsp90 co-chaperone Cdc37 (Homo sapiens) (UniProt P07900+Q16543); assay: Inhibition of HSP90alpha/Cdc37 interaction in human A549 cells assessed as upregulation of HSP90alpha expression at 5 to 10 uM after 24 hrs by Western blot analysis; assay type: cell-based; outline: as §2
Homo sapiens = species: Homo sapiens; assay: Inhibition of HSP90/Cdc37 interaction assessed as reversal of drug resistance by measuring ratio of IC50 for human doxorubicin-resistant NCI-H460 cells to IC50 for human NCI-H460 cells
Outline: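 Resistance factor is the ratio of IC50 in NCI-H460/DOX cells to IC50 in parental NCI-H460 cells. […] Values are mean ± SD of five separate experiments. Doxorubicin serves as the positive control.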

A549 [7] = assay: Inhibition of HSP90/Cdc37 interaction in human A549 cells assessed as suppression cellular migration at 5 to 10 uM after 24 hrs by wound healing assay; assay type: cell-based
Outline: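 Scratch wounds made in A549 monolayers, cells then exposed to 5 µM and 10 µM. Wound closure imaged by microscopy at 0 h and 24 h, magnification 200×.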

A549 [8] = assay: Induction of apoptosis in human A549 cells assessed as intracellular ROS levels at 10 uM after 24 hrs by FITC-DCF-DA-fluorescence based flow cytometry (reference value: 0.832%); assay type: functional
Outline: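 A549 cells exposed to 5 and 10 µM for 24 h, untreated cells as control. Collected, washed with ice-cold PBS and loaded with DCFH-DA in cell-free medium for 20 min at 37 °C in the dark, then washed. Fluorescence measured by flow cytometry at 485 nm excitation and 538 nm emission. Mean ± S.D. of three independent experiments.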

HCT-116 = assay: Antiproliferative activity against human HCT116 cells after 48 hrs by MTT assay; assay type: functional, cell-based; conditions: HCT-116, 48 h
Outline: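 Cells in log phase seeded at about 1.0 × 10^5 cells/mL in 96-well plates, left 12 h at 37 °C, 5% CO2. Compounds dissolved in DMSO, added at 2.5, 5, 10, 20 and 50 µM, 48 h exposure. Absorbance read at 570/630 nm dual wavelength. Survival expressed relative to negative control. IC50 by Bliss method (n = 5), tests done in triplicate.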

A549 [9] = assay: Induction of apoptosis in human A549 cells assessed as upregulation of Bax protein expression after 24 hrs by Western blot analysis; assay type: functional, cell-based; outline: as §1
A549 [10] = assay: Induction of apoptosis in human A549 cells assessed as late apoptotic cells at 5 uM after 24 hrs by Annexin-V FITC/propidium iodide staining based flow cytometry (reference value: 0.030%)
A549 [11] = assay: Induction of apoptosis in human A549 cells assessed as increase in number of nuclei containing condensed chromatin at 5 to 10 uM after 24 hrs by Hoechest 33258-staining based fluorescence microscopy; assay type: functional, cell-based
Outline: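 5.0 × 10^5 A549 cells per well exposed to 5 and 10 µM for 24 h, untreated cells as control. Fixed in 4% paraformaldehyde for 30 min, washed with ice-cold PBS and stained with Hoechst 33258 for 20 min in the dark. Condensed nuclei imaged by fluorescence microscopy at 350 nm excitation and 460 nm emission, 200× magnification.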

Chain of Heat shock protein HSP 90-alpha/Hsp90 co-chaperone Cdc37 (Homo sapiens) (Q16543 whole entry, looked up, other chains not shown): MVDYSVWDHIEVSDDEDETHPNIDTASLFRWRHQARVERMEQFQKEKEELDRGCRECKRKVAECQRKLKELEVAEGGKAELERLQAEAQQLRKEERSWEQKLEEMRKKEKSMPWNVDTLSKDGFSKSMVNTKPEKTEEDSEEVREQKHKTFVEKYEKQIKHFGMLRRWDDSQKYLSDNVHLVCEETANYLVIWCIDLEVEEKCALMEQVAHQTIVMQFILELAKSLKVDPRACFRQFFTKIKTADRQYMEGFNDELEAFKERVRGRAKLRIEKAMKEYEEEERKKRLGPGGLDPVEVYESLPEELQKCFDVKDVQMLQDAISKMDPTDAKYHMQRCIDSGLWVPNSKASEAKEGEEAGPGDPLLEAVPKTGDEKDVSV

inhibition [5]: Dose-dependent effect
inhibition [6]: Active
Ratio IC50 (Homo sapiens): 1.36
IC50 (HCT-116): 7.97 µM
SMILES: CCOC(=O)[C@@]1(C)CC[C@]2(C)CC[C@]3(C)C(=CC(=O)[C@@H]4[C@@]5(C)CC[C@H](OC(=O)CCC(=O)Nc6nc7ccc(F)cc7s6)C(C)(C)[C@@H]5CC[C@]43C)[C@@H]2C1
inhibition (A549 [1]): Active
Activity (A549 [2]): Dose-dependent effect
Activity (A549 [3]): 6.07%
Activity (A549 [4]): Dose-dependent effect
inhibition (A549 [7]): Active
Activity (A549 [8]): 67.5%
Activity (A549 [9]): Dose-dependent effect
Activity (A549 [10]): 3.84%
Activity (A549 [11]): Dose-dependent effect
